ChEMBL document CHEMBL1155867, “Synthesis and evaluation of alpha,alpha'-disubstituted phenylacetate derivatives for T-type calcium channel blockers” (Bioorg Med Chem Lett, 2008)
One block for each molecule: values may come before it.

Assays:
[1] = target: T1, Voltage-dependent T-type calcium channel subunit alpha-1G (Homo sapiens, UniProt O43497); assay: Antagonist activity at T type calcium channel alpha1G expressed in HEK293 cells assessed as inhibition of peak currents at 10 uM by whole-cell patch-clamp method; assay type: functional, cell-based
[2] = target: T1, Voltage-dependent T-type calcium channel subunit alpha-1G; assay: Antagonist activity at T type calcium channel alpha1G expressed in HEK293 cells assessed as inhibition of peak currents by whole-cell patch-clamp method; assay type: functional, cell-based
Summary of the method: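 Whole-cell patch clamp on HEK293 cells expressing alpha1G. External solution contained 140 mM NaCl, CaCl2, 10 mM Hepes and 10 mM glucose at pH 7.4. Pipettes were 3–4 MΩ, with Mg-ATP in the internal solution. Currents were evoked every 15 s by a 50 ms step from −100 to −30 mV. IC50 came from dose–response fits of peak current inhibition.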

[3] = target: T1, Voltage-dependent T-type calcium channel subunit alpha-1G; assay: Antagonist activity at T type calcium channel alpha1G expressed in HEK293 cells assessed as inhibition of peak currents at 1 uM by whole-cell patch-clamp method; assay type: functional, cell-based
[4] = target: Voltage-gated inwardly rectifying potassium channel KCNH2 (Homo sapiens, UniProt Q12809); assay: Inhibition of human ERG channel
[5] = Inhibition of L type calcium channel at 1 uM
[6] = Ratio of IC50 for human ERG channel to IC50 for T type calcium channel alpha1G
[7] = Selectivity for T type calcium channel alpha1G over L type calcium channel
[8] = Tmax in mouse brain at 50 mg/kg, po; assay type: ADME, organism-based; design: dose 50 mg/kg, route oral
Summary of the method: (§1)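 Single oral gavage dose of 50 mg/kg to mice. Vehicle was DMA/Cremophor EL/PBS (10/10/80 v/v %). Plasma and brain were sampled. AUC0–t was calculated by the linear trapezoidal rule, and brain/plasma ratio was taken as AUCbrain/AUCplasma.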

[9] = Tmax in mouse plasma at 50 mg/kg, po; assay type: ADME, organism-based; design: dose 50 mg/kg, route oral; summary of the method: as §1
[10] = Cmax in mouse brain at 50 mg/kg, po; assay type: ADME, organism-based; design: dose 50 mg/kg, route oral; summary of the method: as §1
[11] = Cmax in mouse plasma at 50 mg/kg, po; assay type: ADME, organism-based; design: dose 50 mg/kg, route oral; summary of the method: as §1
[12] = Ratio of Cmax for mouse brain to Cmax for mouse plasma at 50 mg/kg, po; assay type: ADME, organism-based; design: dose 50 mg/kg, route oral
[13] = AUC (0 to t) in mouse brain at 50 mg/kg, po; assay type: ADME, organism-based; design: dose 50 mg/kg, route oral; summary of the method: as §1
[14] = AUC (0 to t) in mouse plasma at 50 mg/kg, po; assay type: ADME, organism-based; design: dose 50 mg/kg, route oral; summary of the method: as §1
[15] = Ratio of AUC (0 to t) for mouse brain to AUC (0 to t) for mouse plasma at 50 mg/kg, po; assay type: ADME, organism-based; design: dose 50 mg/kg, route oral
Summary of the method: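 Mice got a single oral 50 mg/kg dose in DMA/Cremophor EL/PBS (10/10/80 v/v %). Plasma and brain levels were measured to give Tmax, Cmax and AUC0–t, with AUC by the linear trapezoidal rule. Brain/plasma ratio taken from the brain and plasma parameters (B/P = AUC_brain/AUC_plasma).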

[16] = Metabolic stability in mouse liver; assay type: ADME, tissue-based; conditions: liver (preparation not stated)
[17] = target: T1, Voltage-dependent T-type calcium channel subunit alpha-1G; assay: Antagonist activity at T type calcium channel alpha1G expressed in HEK293 cells assessed as inhibition of peak currents by whole-cell patch-clamp method

T1 sequence (O43497 whole entry): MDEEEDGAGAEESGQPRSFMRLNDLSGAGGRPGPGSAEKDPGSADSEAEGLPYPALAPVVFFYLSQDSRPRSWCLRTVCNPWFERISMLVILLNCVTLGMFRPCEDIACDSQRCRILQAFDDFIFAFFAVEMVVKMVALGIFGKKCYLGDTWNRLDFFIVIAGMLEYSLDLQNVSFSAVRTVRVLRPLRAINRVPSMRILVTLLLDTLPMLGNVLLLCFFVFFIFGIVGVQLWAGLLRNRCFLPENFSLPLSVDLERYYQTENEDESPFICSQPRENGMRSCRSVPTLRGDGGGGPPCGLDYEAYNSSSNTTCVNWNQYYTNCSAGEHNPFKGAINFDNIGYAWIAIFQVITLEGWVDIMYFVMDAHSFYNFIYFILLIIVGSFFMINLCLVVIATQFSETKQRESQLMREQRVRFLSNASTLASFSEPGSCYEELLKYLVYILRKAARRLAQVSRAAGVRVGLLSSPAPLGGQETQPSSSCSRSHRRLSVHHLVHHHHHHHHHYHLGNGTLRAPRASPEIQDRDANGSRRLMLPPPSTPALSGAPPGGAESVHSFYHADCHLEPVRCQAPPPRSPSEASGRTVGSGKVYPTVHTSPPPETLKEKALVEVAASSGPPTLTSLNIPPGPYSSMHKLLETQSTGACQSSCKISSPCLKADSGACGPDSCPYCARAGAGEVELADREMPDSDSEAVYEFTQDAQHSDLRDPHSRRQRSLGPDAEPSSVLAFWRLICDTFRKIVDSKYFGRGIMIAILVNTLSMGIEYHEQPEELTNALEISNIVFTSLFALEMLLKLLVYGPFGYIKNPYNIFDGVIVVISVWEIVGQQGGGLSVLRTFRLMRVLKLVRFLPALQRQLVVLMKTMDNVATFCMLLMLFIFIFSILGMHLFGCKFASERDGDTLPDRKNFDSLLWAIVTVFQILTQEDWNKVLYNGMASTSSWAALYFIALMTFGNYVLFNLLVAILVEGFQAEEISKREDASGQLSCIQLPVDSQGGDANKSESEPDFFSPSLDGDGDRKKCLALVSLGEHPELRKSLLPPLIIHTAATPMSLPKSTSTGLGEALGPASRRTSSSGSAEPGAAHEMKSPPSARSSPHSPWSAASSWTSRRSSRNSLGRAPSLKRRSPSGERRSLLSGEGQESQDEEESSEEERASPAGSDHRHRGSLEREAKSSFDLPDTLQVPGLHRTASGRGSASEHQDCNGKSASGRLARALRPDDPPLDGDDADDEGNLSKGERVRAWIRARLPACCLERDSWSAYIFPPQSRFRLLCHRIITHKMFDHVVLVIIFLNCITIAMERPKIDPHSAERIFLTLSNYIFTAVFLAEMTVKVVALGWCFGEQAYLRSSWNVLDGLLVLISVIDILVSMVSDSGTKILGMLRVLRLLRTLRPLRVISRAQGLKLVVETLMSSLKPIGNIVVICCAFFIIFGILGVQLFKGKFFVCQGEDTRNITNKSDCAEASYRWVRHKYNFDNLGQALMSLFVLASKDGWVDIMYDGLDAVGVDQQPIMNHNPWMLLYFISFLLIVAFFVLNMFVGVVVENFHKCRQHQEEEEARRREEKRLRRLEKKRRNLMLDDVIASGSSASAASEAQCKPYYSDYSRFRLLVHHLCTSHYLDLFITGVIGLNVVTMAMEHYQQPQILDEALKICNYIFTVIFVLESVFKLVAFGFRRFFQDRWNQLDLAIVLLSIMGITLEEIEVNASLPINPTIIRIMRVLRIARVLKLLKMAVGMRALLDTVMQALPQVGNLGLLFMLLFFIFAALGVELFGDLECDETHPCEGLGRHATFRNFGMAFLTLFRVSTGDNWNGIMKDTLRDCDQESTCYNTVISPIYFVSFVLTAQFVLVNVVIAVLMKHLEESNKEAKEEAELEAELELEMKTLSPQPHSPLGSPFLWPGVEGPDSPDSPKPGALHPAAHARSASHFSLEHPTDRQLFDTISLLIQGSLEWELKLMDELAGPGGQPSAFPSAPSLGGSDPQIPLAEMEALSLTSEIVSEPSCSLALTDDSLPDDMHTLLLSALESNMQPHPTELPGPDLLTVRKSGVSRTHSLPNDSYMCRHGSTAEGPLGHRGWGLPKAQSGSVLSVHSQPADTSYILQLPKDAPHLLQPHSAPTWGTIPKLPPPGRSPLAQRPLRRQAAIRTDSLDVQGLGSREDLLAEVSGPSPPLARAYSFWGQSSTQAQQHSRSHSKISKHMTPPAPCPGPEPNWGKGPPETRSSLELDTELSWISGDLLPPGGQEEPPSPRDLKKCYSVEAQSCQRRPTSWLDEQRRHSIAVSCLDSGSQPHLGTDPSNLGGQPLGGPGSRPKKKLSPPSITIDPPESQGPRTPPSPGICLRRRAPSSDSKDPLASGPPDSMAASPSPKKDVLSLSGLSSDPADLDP
Sequence of Voltage-gated inwardly rectifying potassium channel KCNH2 (Q12809 whole entry): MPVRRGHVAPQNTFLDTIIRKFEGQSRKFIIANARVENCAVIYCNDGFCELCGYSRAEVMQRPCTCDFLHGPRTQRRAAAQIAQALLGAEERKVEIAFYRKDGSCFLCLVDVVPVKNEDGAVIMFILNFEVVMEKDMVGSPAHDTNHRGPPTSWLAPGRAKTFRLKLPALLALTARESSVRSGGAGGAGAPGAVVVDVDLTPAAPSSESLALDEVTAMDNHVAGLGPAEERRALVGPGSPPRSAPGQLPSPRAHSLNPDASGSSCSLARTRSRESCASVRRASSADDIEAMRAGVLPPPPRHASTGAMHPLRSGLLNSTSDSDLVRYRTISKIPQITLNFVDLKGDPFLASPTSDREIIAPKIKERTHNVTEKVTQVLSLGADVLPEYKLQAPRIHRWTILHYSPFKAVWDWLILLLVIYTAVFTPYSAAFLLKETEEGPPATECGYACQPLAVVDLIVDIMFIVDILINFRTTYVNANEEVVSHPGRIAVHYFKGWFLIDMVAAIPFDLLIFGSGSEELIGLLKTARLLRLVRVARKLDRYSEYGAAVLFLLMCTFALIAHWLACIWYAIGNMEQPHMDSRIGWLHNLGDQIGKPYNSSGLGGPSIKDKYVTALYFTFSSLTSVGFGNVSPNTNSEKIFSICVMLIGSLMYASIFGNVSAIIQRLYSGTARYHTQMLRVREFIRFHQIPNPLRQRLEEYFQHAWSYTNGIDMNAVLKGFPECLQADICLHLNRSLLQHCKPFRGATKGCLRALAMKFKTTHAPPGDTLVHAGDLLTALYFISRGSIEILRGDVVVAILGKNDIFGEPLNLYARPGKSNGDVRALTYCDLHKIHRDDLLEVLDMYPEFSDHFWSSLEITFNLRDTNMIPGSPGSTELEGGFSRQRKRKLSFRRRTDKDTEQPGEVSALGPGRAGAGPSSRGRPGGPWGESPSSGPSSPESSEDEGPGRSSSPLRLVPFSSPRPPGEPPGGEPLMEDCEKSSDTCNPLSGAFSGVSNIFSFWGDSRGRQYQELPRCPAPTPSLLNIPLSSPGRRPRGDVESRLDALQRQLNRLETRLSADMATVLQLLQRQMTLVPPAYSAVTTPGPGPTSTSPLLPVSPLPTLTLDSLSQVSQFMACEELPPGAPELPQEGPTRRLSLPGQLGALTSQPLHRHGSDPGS

Compound: COC(=O)C(CCCN1CCN(Cc2cccc(F)c2)CC1)(c1ccc(Br)cc1)C(C)C (stereo not drawn)
inhibition [1]: 89.3%

Compound: COC(=O)C(CCCN1CCN(Cc2cccc(C(F)(F)F)c2)CC1)(c1ccc(Br)cc1)C(C)C (stereo not drawn)
IC50 [2]: 0.28 µM | inhibition [1]: 93%

Compound: CCOC(=O)C(CCCN1CCN(Cc2ccc(OC)cc2)CC1)(c1ccccc1)C(C)C (stereo not drawn)
inhibition [1]: 96.3%

Compound: COC(=O)C(CCCN1CCN(Cc2cccc(C)c2)CC1)(c1ccc(Br)cc1)C(C)C (stereo not drawn)
inhibition [1]: 94.9%

Compound: COC(=O)C(CCCN1CCN(Cc2ccc(OC)c(OC)c2OC)CC1)(c1ccc(Br)cc1)C(C)C (stereo not drawn)
inhibition [1]: 95.1%

Compound: COC(=O)C(CCCN1CCN(Cc2ccc(OC)cc2)CC1)(c1ccc(Br)cc1)C(C)C (stereo not drawn)
inhibition [1]: 96%

Compound: COC(=O)C(CCCN1CCN(Cc2ccc(F)cc2)CC1)(c1ccc(Br)cc1)C(C)C (stereo not drawn)
inhibition [1]: 96.5%

Compound: CCOC(=O)C(CCCN1CCN(Cc2ccc(F)cc2)CC1)(c1ccccc1)C(C)C (stereo not drawn)
inhibition [1]: 94%

The next lines start with results.

inhibition [1]: 91.7%
Compound: COC(=O)C(CCCN(C)CCCc1nc2cc(OC)ccc2[nH]1)(c1ccc(OC)cc1)C(C)C (stereo not drawn)

inhibition [1]: 91.4%
Compound: CCOC(=O)C(CCCN(C)CCCc1nc2cc(C)c(C)cc2[nH]1)(c1ccccc1)C(C)C (stereo not drawn)

inhibition [1]: 90.4%
Compound: COC(=O)C(CCCN1CCN(Cc2ccccc2F)CC1)(c1ccc(Br)cc1)C(C)C (stereo not drawn)

inhibition [1]: 93.5%
Compound: COC(=O)C(CCCN(C)CCCc1nc2ccccc2[nH]1)(c1ccc(OC)cc1)C(C)C (stereo not drawn)

inhibition [1]: 94.5%
Compound: COC(=O)C(CCCN(C)CCCc1nc2cc(OC)ccc2[nH]1)(c1ccc(Br)cc1)C(C)C (stereo not drawn)

inhibition [3]: 94.2%
Compound: COC(=O)C(CCCN(C)CCCc1nc2cc(C)c(C)cc2[nH]1)(c1ccc(Br)cc1)C(C)C (stereo not drawn)

inhibition [1]: 98.3%
Compound: CCOC(=O)C(CCCN(C)CCCc1nc2ccccc2[nH]1)(c1ccccc1)C(C)C (stereo not drawn)

IC50 [2]: 0.095 µM | inhibition [1]: 94.1%
Compound: COC(=O)C(CCCN1CCN(c2ccccc2OC)CC1)(c1ccc(Br)cc1)C(C)C (stereo not drawn)

inhibition [5]: 0% | Ratio IC50 [6]: 21.8 | Selectivity Index [7]: > 1000 | Tmax [8]: 1 h | Tmax [9]: 1 h | Cmax [10]: 274 ng/mL | Cmax [11]: 1620 ng/mL | Kp [12]: 0.17 | AUC(0-t) [13]: 973 ng·h/mL | AUC(0-t) [14]: 3900 ng·h/mL | Kp [15]: 0.25 | half-life [16]: 1 h | inhibition [1]: 96.9% | IC50 [17]: 0.00817 µM
Compound: COC(=O)C(CCCN(C)CCCc1nc2ccccc2[nH]1)(c1ccc(Br)cc1)C(C)C (stereo not drawn)
IC50 [4]: 0.178 µM
